This is an account of results in ChEMBL document CHEMBL1155155, “Single-dose pharmacokinetics of intravenous itraconazole and hydroxypropyl-beta-cyclodextrin in infants, children, and adolescents” (Antimicrob Agents Chemother, 2007).

Data set [1] deals with Homo sapiens. As to the kind of experiment: Cmax in infants of 0.6-2 yrs age at risk for fungal infection assessed as hydroxyitraconazole level at 2.5 mg/kg, iv in 0.1 g/kg hydroxypropyl-beta-cyclodextrin administered as single dose. Details: dose 2.5 mg/kg, route intravenous. The following applies: in vivo. It counts as ADME, organism-based. The gist of the method:
(§1)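 Single constant-rate IV infusion over 1 h. Heparinised venous plasma was drawn predose and at 1–120 h (>2 yr) or 1–96 h (<2 yr, randomised to the itraconazole/metabolite arm), then stored at –20°C. Analysis used borate-buffered liquid-liquid extraction with internal standard, C18 HPLC and UV detection at 263 nm, linear 5–5,000 ng/ml. Individual Cmax was read by visual inspection, noncompartmental.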

The nature of data set [2]: Apparent volume of distribution in children of >6-12 yrs age at risk for fungal infection at 2.5 mg/kg, iv in 0.1 g/kg hydroxypropyl-beta-cyclodextrin administered as single dose. It counts as ADME, organism-based. Set-up: dose 2.5 mg/kg, route intravenous. The conditions noted are these: human, in vivo. The gist of the method: (§2)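 Single 1-h IV infusion. Plasma sampled from the contralateral limb predose and at 1–120 h (>2 y) or 1–96 h (<2 y). Itraconazole was extracted with internal standard and quantified by C18 HPLC with UV 263 nm detection, linear range 2–2,000 ng/ml. Noncompartmental analysis: Cmax by inspection, AUC0-24 by trapezoidal rule, AUC extrapolated via λz, CL and Vz from AUC0-∞.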

Data set [3] can be described thus: Clearance in infants of 0.6-2 yrs age at risk for fungal infection at 2.5 mg/kg, iv in 0.1 g/kg hydroxypropyl-beta-cyclodextrin administered as single dose. It counts as ADME, organism-based. Details: dose 2.5 mg/kg, route intravenous. The following applies: human, in vivo. The gist of the method:
as §2

For data set [4], the system named is Homo sapiens. As to the kind of experiment: AUC (0 to 24 hrs) in children of >2-6 yrs age at risk for fungal infection assessed as hydroxyitraconazole level at 2.5 mg/kg, iv in 0.1 g/kg hydroxypropyl-beta-cyclodextrin administered as single dose. It counts as ADME, organism-based, Plasma. Details: time < 24 hr, dose 2.5 mg/kg, route intravenous. The following applies: in vivo. The gist of the method: (§3)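 Single 1-h constant-rate IV infusion. Venous plasma sampled predose and to 120 h (>2 y) or 96 h (<2 y), then stored at –20°C. Hydroxyitraconazole was measured by borate/isoamylalcohol-heptane extraction, HCl back-extraction, C18 HPLC and UV 263 nm, with a linear range of 5–5,000 ng/ml. Noncompartmental analysis: Cmax and tmax by inspection, AUC0-24 by trapezoidal rule.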

In data set [5] the test system is Homo sapiens. As to the kind of experiment: AUC (0 to 24 hrs) in children of >2-6 yrs age at risk for fungal infection at 2.5 mg/kg, iv in 0.1 g/kg hydroxypropyl-beta-cyclodextrin administered as single dose. Details: time < 24 hr, dose 2.5 mg/kg, route intravenous. The conditions noted are these: in vivo. It counts as ADME, organism-based, Plasma. The method, boiled down:
as §2

Data set [6] deals with Homo sapiens. As to the kind of experiment: Half life in adolescents of >12-16 yrs age at risk for fungal infection assessed as hydroxyitraconazole level at 2.5 mg/kg, iv in 0.1 g/kg hydroxypropyl-beta-cyclodextrin administered as single dose. It counts as ADME, organism-based. Set-up: dose 2.5 mg/kg, route intravenous. The conditions noted are these: in vivo. The method, boiled down:
as §3

Data set [7] is described as follows: Cmax in adolescents of >12-16 yrs age at risk for fungal infection at 2.5 mg/kg, iv in 0.1 g/kg hydroxypropyl-beta-cyclodextrin administered as single dose. The conditions noted are these: human, in vivo. It counts as ADME, organism-based. Details: dose 2.5 mg/kg, route intravenous. The gist of the method: as §2
Data set [8] has as its system Homo sapiens. As to the kind of experiment: AUC (0 to 24 hrs) in adolescents of >12-16 yrs age at risk for fungal infection assessed as hydroxyitraconazole level at 2.5 mg/kg, iv in 0.1 g/kg hydroxypropyl-beta-cyclodextrin administered as single dose. It counts as ADME, organism-based, Plasma. Details: time < 24 hr, dose 2.5 mg/kg, route intravenous. The following applies: in vivo. The method, boiled down: as §3

Data set [9] relates to Homo sapiens. As to the kind of experiment: AUC (0 to 24 hrs) in children of >6-12 yrs age at risk for fungal infection assessed as hydroxyitraconazole level at 2.5 mg/kg, iv in 0.1 g/kg hydroxypropyl-beta-cyclodextrin administered as single dose. The conditions noted are these: in vivo. It counts as ADME, organism-based, Plasma. Details: time < 24 hr, dose 2.5 mg/kg, route intravenous. The gist of the method: as §3

Data set [10] deals with Homo sapiens. As to the kind of experiment: Cmax in children of >2-6 yrs age at risk for fungal infection assessed as hydroxyitraconazole level at 2.5 mg/kg, iv in 0.1 g/kg hydroxypropyl-beta-cyclodextrin administered as single dose. It counts as ADME, organism-based. Details: dose 2.5 mg/kg, route intravenous. The following applies: in vivo. The gist of the method: as §1

Data set [11] relates to Homo sapiens. As to the kind of experiment: Tmax in adolescents of >12-16 yrs age at risk for fungal infection assessed as hydroxyitraconazole level at 2.5 mg/kg, iv in 0.1 g/kg hydroxypropyl-beta-cyclodextrin administered as single dose. Details: dose 2.5 mg/kg, route intravenous. The following applies: in vivo. It counts as ADME, organism-based. The method, boiled down:
as §3

Data set [12] can be described thus: Cmax in infants of 0.6-2 yrs age at risk for fungal infection at 2.5 mg/kg, iv in 0.1 g/kg hydroxypropyl-beta-cyclodextrin administered as single dose. It counts as ADME, organism-based. Set-up: dose 2.5 mg/kg, route intravenous. The following applies: human, in vivo. The method, boiled down:
as §2

Data set [13] concerns Homo sapiens. As to the kind of experiment: AUC (0 to 24 hrs) in human at risk for fungal infection assessed as hydroxyitraconazole level at 2.5 mg/kg, iv in 0.1 g/kg hydroxypropyl-beta-cyclodextrin administered as single dose. Set-up: time < 24 hr, dose 2.5 mg/kg, route intravenous. It counts as ADME, organism-based, Plasma. The following applies: in vivo. The method, boiled down: as §3

For data set [14], the system named is Homo sapiens. As to the kind of experiment: Half life in children of >6-12 yrs age at risk for fungal infection assessed as hydroxyitraconazole level at 2.5 mg/kg, iv in 0.1 g/kg hydroxypropyl-beta-cyclodextrin administered as single dose. It counts as ADME, organism-based. Set-up: dose 2.5 mg/kg, route intravenous. The following applies: in vivo. The method, boiled down: as §3

Data set [15] is described as follows: Apparent volume of distribution in children of >2-6 yrs age at risk for fungal infection at 2.5 mg/kg, iv in 0.1 g/kg hydroxypropyl-beta-cyclodextrin administered as single dose. It counts as ADME, organism-based. Set-up: dose 2.5 mg/kg, route intravenous. The following applies: human, in vivo. The gist of the method:
as §2

Data set [16] deals with Homo sapiens. As to the kind of experiment: Tmax in children of >2-6 yrs age at risk for fungal infection assessed as hydroxyitraconazole level at 2.5 mg/kg, iv in 0.1 g/kg hydroxypropyl-beta-cyclodextrin administered as single dose. It counts as ADME, organism-based. Details: dose 2.5 mg/kg, route intravenous. The following applies: in vivo. The method, boiled down: as §3

The nature of data set [17]: AUC (0 to 24 hrs) in children of >6-12 yrs age at risk for fungal infection at 2.5 mg/kg, iv in 0.1 g/kg hydroxypropyl-beta-cyclodextrin administered as single dose. It counts as ADME, organism-based. Set-up: time < 24 hr, dose 2.5 mg/kg, route intravenous. The conditions noted are these: human, plasma. The gist of the method: as §2
In data set [18] the test system is Homo sapiens. As to the kind of experiment: Half life in human at risk for fungal infection assessed as hydroxyitraconazole level at 2.5 mg/kg, iv in 0.1 g/kg hydroxypropyl-beta-cyclodextrin administered as single dose. It counts as ADME, organism-based. The conditions noted are these: in vivo. Set-up: dose 2.5 mg/kg, route intravenous. The method, boiled down:
as §3

Data set [19] in a line: Half life in children of >6-12 yrs age at risk for fungal infection at 2.5 mg/kg, iv in 0.1 g/kg hydroxypropyl-beta-cyclodextrin administered as single dose. It counts as ADME, organism-based. Details: dose 2.5 mg/kg, route intravenous. The following applies: human, in vivo. The method, boiled down:
as §2

The nature of data set [20]: AUC (0 to 24 hrs) in infants of 0.6-2 yrs age at risk for fungal infection at 2.5 mg/kg, iv in 0.1 g/kg hydroxypropyl-beta-cyclodextrin administered as single dose. The conditions noted are these: human, plasma. It counts as ADME, organism-based. Details: time < 24 hr, dose 2.5 mg/kg, route intravenous. The method, boiled down: as §2
A short description of data set [21]: Half life in infants of 0.6-2 yrs age at risk for fungal infection at 2.5 mg/kg, iv in 0.1 g/kg hydroxypropyl-beta-cyclodextrin administered as single dose. The conditions noted are these: human, in vivo. It counts as ADME, organism-based. Set-up: dose 2.5 mg/kg, route intravenous. The gist of the method:
as §2

A short description of data set [22]: Clearance in human at risk for fungal infection at 2.5 mg/kg, iv in 0.1 g/kg hydroxypropyl-beta-cyclodextrin administered as single dose. It counts as ADME, organism-based. Details: dose 2.5 mg/kg, route intravenous. The following applies: in vivo. The method, boiled down:
as §2

Data set [23] can be described thus: Cmax in human at risk for fungal infection at 2.5 mg/kg, iv in 0.1 g/kg hydroxypropyl-beta-cyclodextrin administered as single dose. It counts as ADME, organism-based. Details: dose 2.5 mg/kg, route intravenous. The following applies: in vivo. The method, boiled down: as §2

What is called Cmax is the peak of the concentration-time curve. In general, clearance refers to the volume of plasma or blood freed of the substance per unit of time. The term AUC denotes the area under the concentration-time curve, a measure of exposure. By Tmax is commonly meant the time from dosing to the highest level. A word on the AUC(0-t): it is exposure summed from dosing to a finite time, without extrapolation to infinity. The half-life is the time needed for the level to fall by half in the phase considered. The low end stands for fast loss, the high end for slow loss. As to `CCC(C)n1ncn(-c2ccc(N3CCN(c4ccc(OCC5COC(Cn6cncn6)(c6ccc(Cl)cc6Cl)O5)cc4)CC3)cc2)c1=O` (stereo not drawn) [ITRACONAZOLE], the Cmax worked out at 0.265 µg/mL in the data set with Homo sapiens [1]; 0.806 µg/mL in data set [7]; 0.299 µg/mL with Homo sapiens [10]; 0.827 µg/mL in data set [12]; 1.02 µg/mL in data set [23]. The Vd in data set [2] worked out at 13.9 L/kg; in data set [15] it was 8.3 L/kg. Besides, the clearance was 1.14 L/h/kg in data set [3] and 0.703 L/h/kg in data set [22]. In addition, the AUC in the data set with Homo sapiens [4] is 4.249 µg·h/mL; in the data set on Homo sapiens [5], 9.51 µg·h/mL; in the data set with Homo sapiens [8], 3.133 µg·h/mL; in the data set on Homo sapiens [9] it was 4.166 µg·h/mL; in the data set on Homo sapiens [13], 3.811 µg·h/mL. The t1/2 in the data set with Homo sapiens [6] is 12.3 h; in the data set on Homo sapiens [14] it was 14.3 h; in the data set on Homo sapiens [18], 13.3 h. Also, the Tmax is 1.2 h with Homo sapiens [11] and 2.9 h in the data set with Homo sapiens [16]. The figures for the AUC(0-t) at 24 h in [17] and in data set [20] were 3.77 µg·h/mL and 2.12 µg·h/mL, respectively. Besides, the figures for the half-life in [19] and in data set [21] were 17.2 h and 13.3 h, respectively.
